UBC13 polyUb – UBC13 polyubiquitin chain formation inhibitors, primary screen, biochemical, TR-FRET, uHTS | Ubiquitin-conjugating enzyme E2 N (Homo sapiens), P61088 | inhibition, % at 20 µM | 330,000 tested, 0.47% active; in the data active means inhibition above about 45%, passing the limit was not always enough
Target sequence (P61088 whole entry, looked up): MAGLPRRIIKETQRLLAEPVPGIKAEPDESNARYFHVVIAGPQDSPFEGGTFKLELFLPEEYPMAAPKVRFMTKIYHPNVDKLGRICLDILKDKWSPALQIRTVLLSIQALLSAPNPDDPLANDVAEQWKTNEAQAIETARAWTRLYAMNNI
hiPSC survival – enhancers of single-cell hiPSC survival, primary screen, ATPlite luminescence. 100% = ROCK inhibitor wells, 0% = DMSO. survival enhancement, % at 20 µM. 360,000 tested, 0.044% active. AID 602274, 2012; in the data active means survival enhancement above about 18%;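 further: cells exposed to compounds for 16 hours before the ATP read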
MPTP inh – mitochondrial permeability transition pore inhibitors, primary screen, biochemical, isolated mouse mitochondria, absorbance; Ca2+ swelling absorbance, 30 min; inhibition, % at 10 µM; 360,000 tested, 1.4% active; AID 602449, 2012;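 active means inhibition of 50% or more, scaled per plate between neutral and stimulator controls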;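 further: 0% = DMSO wells given calcium and 100% = 1 mM EGTA wells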
beta cell repl – inducers of MIN6 beta-cell proliferation, primary screen, ATP luminescence, uHTS; MIN6 cells proliferation, ATPlite luminescence, 48 h; cells starved in 0.2% serum; 100% = growth in 10% serum; 330,000 tested, 0.29% active; AID 2380, 2010; proliferation, % at 10 µM;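 active means compounds whose signal lies at least 3.5 SD above the mean of all wells on their plate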;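 further: 0% = DMSO-treated cells in low-serum medium and 100% = 10% serum control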
Apaf-1 inh – inhibitors of human Apaf-1 apoptosome, primary screen, biochemical, DEVD-Rh110 fluorescence, uHTS; reconstituted apoptosome caspase-3 activity; inhibition, % at 20 µM; 330,000 tested, 0.71% active; active means inhibition of at least 40% at 20 µM;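 further: plate controls were DMSO wells for no effect and DEVD-CHO caspase inhibitor wells for full effect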
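Material: reconstituted apoptosome with Apaf-1, cytochrome c, caspase-9, procaspase-3, dATP. Technique: Rh110 fluorescence intensity. Buffer or medium: pH 7.5 Hepes buffer with CHAPS, BSA, DTT. Times: 30 min plus 50 min, RT.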
Granule exo inh – LAMP-1 surface exposure blockers, TALL-104 cells – cell-based, flow cytometry, MLPCN library, primary screen; TALL-104 LAMP-1 surface exposure; cells stimulated with thapsigargin and PMA; inhibition, % at 10 µM; 360,000 tested, 0.66% active; AID 651702, 2012;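 active means inhibition above about 55%, limit read from the data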
Casp3 counter – CASP3 inhibitor validation, counterassay for project on UBE2N polyubiquitination blockers, biochemical, one dose | shares compounds with UBC13 polyUb | Recombinant caspase-3, Caspase-Glo 3/7 luminescence, 60 min | inhibition, % at 20 µM | 1,400 tested, 4% active;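 active means mean inhibition across replicates above about 26%, limit read from the data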;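 further: plate controls were DMSO with caspase-3 for no effect and DMSO wells lacking enzyme for full effect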
Target sequence (P42574 whole entry, looked up): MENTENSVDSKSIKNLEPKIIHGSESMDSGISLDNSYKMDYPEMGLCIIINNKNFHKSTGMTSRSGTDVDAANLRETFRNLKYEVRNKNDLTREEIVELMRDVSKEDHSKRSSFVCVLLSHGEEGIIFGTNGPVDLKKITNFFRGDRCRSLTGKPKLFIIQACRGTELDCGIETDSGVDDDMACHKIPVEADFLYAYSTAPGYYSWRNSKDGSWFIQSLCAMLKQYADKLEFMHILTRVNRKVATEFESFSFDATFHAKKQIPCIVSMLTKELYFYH
UBC13 conf – UBC13 polyubiquitination inhibitors, single-point retest, confirmation, biochemical, TR-FRET, single concentration | inhibition, % at 10 µM | 1,400 tested, 68% active | shares compounds with UBC13 polyUb | AID 488859, 2010; in the data active means inhibition above about 45%
Apaf-1 inh conf – Apaf-1 inhibitors, single-dose retest, confirmation, biochemical, fluorescence, DEVD-Rh110, 20 µM | shares compounds with Apaf-1 inh | reconstituted apoptosome, caspase-3 DEVD-Rh110 fluorescence | inhibition, % at 20 µM | 1,800 tested, 25% active | AID 504614, 2011;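 active means mean inhibition of at least 40% at 20 µM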;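 further: plate controls were DMSO wells for no effect and DEVD-CHO caspase inhibitor control wells for full effect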
Rh110 quench – Rh110 fluorescence interference by putative Apaf-1 inhibitors, confirmation, artefact control for Apaf-1 inhibitor project, biochemical, 20 µM; shares compounds with Apaf-1 inh; quenched caspase reaction; activation (fluorescence interference), % at 20 µM; 1,800 tested, under 10 active;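 active means signal rise of 40% or more at 20 µM, treated as a fluorescence artifact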
Apaf1 inh interf – fluorescence interference of Apaf-1 inhibitor hits, dose response, artefact control for Apaf-1 inhibitor project; shares compounds with Apaf-1 inh; fluorescence interference counterscreen, Apaf-1 assay format; IC50, µM; 460 tested, under 10 active; AID 588538, 2011; call rule not given here
MPTP counter – fluorescence retest of MPTP screen hits in isolated mitochondria, single concentration. shares compounds with MPTP inh. membrane potential, Rhodamine 123 fluorescence. inhibition, % at 10 µM. 5,000 tested, 78% active. AID 624504, 2012; in the data active means inhibition above about 22%;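 further: 0% = DMSO vehicle and 100% = positive control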
MPTP abs DR – mitochondrial permeability transition pore inhibitors, dose response, biochemical, absorbance, uHTS hits; shares compounds with MPTP inh; isolated mitochondria swelling; IC50, µM; 780 tested, 58% active; AID 651561, 2012; in the data active means IC50 below about 20 µM
MPTP cs DR – fluorescent counter-screen in isolated mitochondria, dose response, counter-screen for MPTP inhibitor project, biochemical, fluorescence, uHTS hits. 780 tested, 49% active. IC50, µM. isolated mitochondria counterscreen, fluorescence read-out. shares compounds with MPTP inh; in the data active means IC50 below about 80 µM
Numbers without * were called inactive; i = inactive; nt = not tested or not shown. An excerpt weighted towards active compounds, which were near 3% of everything screened.

SMILES | UBC13 polyUb | hiPSC survival | MPTP inh | beta cell repl | Apaf-1 inh | Granule exo inh | Casp3 counter | UBC13 conf | MPTP counter | others
O=[N+]([O-])c1ccccc1Nc1nc(-c2cccnc2)cs1 | -35.6 | 2.3 | -0.2 | -1.4 | -0.8 | 17.7 | nt | nt | nt
CC(=O)NC(CC(=O)NNC(=O)C(C)Oc1ccccc1F)c1ccccc1 (configuration not stated) | 2.5 | 2.7 | -1.9 | 0.7 | 2.4 | 8.6 | nt | nt | nt
O=C(NCc1ccccc1Cl)C1CCCN(C(=O)Nc2ccc(F)cc2)C1 (configuration not stated) | 4.5 | 1.5 | -2.2 | -3.5 | -1.4 | -3.8 | nt | nt | nt
CCCCCOc1ccc(Br)cc1/C(C)=N/NC1=NCCN1 | 57.5* | -5.6 | 92.9* | -3.1 | 5.5 | 21.0 | -2.8 | 63.9* | 24.2*
COC(=O)NNC(=O)c1ccc(Cl)cc1Cl | -2.7 | 1.7 | -0.1 | -1.1 | 6.6 | -0.4 | nt | nt | nt
CN(C)CCCN(C(=O)c1ccc2c(c1)CCCC2)c1nc2ccc(Cl)cc2s1 | 65.2* | 0.4 | 90.1* | 0.0 | 15.6 | 25.8 | 2.3 | 93.2* | -7.5
NCC12CC3CC(C1)CC(c1ccc(Cl)cc1)(C3)C2 | 57.4* | -3.7 | 75.4* | -5.4 | 31.9 | 21.5 | -4.2 | 76.3* | -13.4 | MPTP abs DR=3.68*;MPTP cs DR=41.6*
COc1ccc(-c2nn(-c3ccccc3)cc2/C=N/N=C(N)N)cc1OC | 50.6* | -2.4 | 89.4* | 0.0 | 30.4 | -9.1 | -5.2 | 66.8* | -30.7
CC(C)COCC(CN(Cc1ccccc1)c1ccccc1)N1CCCC1 (configuration not stated) | 48.8* | -1.7 | 92.2* | -8.3 | 48.6* | -2.4 | 1.8 | 40.3 | -4.9 | Apaf-1 inh conf=12.5;Rh110 quench=15.8;MPTP abs DR=13.5*;MPTP cs DR=44.1*
COc1ccc2cc1Oc1ccc(cc1)C[C@H]1c3c(cc(OC)c4c3Oc3c(ccc5c3[C@H](C2)N(C)CC5)O4)CCN1C | 79.9* | -3.3 | 90.5* | -5.7 | 59.5* | 9.1 | -0.5 | 77.5* | -17.9
O=C(NCc1ccncc1)C(=O)N/N=C/c1ccc(OCc2ccccc2)cc1 | -2.8 | -0.1 | 3.3 | -1.6 | 13.2 | -0.9 | nt | nt | nt
Cc1ccc(S(=O)(=O)N2CCN(C(=O)c3ccc(N4CCC(C)CC4)c([N+](=O)[O-])c3)CC2)cc1 | nt | 0.8 | -2.4 | nt | nt | 1.1 | nt | nt | nt
FC(F)(F)c1cc(CO[C@@H]2CCCN[C@@H]2c2ccccc2)cc(C(F)(F)F)c1 | 58.2* | 0.3 | 103.1* | -7.6 | 47.3* | 22.4 | 2.1 | 55.2* | -20.0 | Apaf-1 inh conf=9.9;Rh110 quench=7.6;MPTP abs DR=4.33*;MPTP cs DR=54.4*
CC(C)N(C(=O)[C@H]1C[C@H](CC(=O)NCCCn2ccnc2)C(=O)N2CCc3c([nH]c4cc(CCC(=O)N(C)C)ccc34)[C@]12C)C(C)C | nt | -1.4 | -0.2 | nt | 18.1 | 1.0 | nt | nt | nt
COc1ccc(CNC[C@@H](CCCCN(C)Cc2ccc(OC)cc2)N2C[C@H](c3ccccc3)N(CCc3ccc(Cl)c(Cl)c3)C(=O)C2=O)cc1 | 93.4* | -5.8 | 9.4 | -7.7 | 49.3* | -3.2 | -1.7 | 74.2* | nt | Apaf-1 inh conf=51.0*;Rh110 quench=7.1;Apaf1 inh interf=>100
NC1=NC[C@H](Cc2ccc(O)cc2)N1CCC12CC3CC(CC(C3)C1)C2 | 77.6* | -0.6 | 50.4* | -7.2 | 49.4* | 7.5 | 2.1 | 58.0* | 0.6 | Apaf-1 inh conf=12.0;Rh110 quench=4.8
CN1CCN(CC(=O)N2CCn3c4c(c5cc(C6CCCCC6)ccc53)CCCC42)CC1 (configuration not stated) | 89.5* | -3.6 | 98.2* | -6.0 | 58.2* | 76.8* | 0.9 | 103.0* | -17.1 | Apaf-1 inh conf=36.7;Rh110 quench=7.4
CN1CC2=Cc3ccccc3OC23Oc2ccccc2C=C3C1 | 84.6* | -3.9 | 64.6* | -5.0 | 9.5 | -2.4 | -2.3 | 93.7* | -6.2 | MPTP abs DR=i;MPTP cs DR=>80
Cc1cc2oc3cc(NCCC4CCCN4C)ccc3c(=O)c2cc1C (configuration not stated) | 61.2* | -3.7 | 93.6* | -7.9 | 43.5* | -3.8 | 20.8 | 47.4* | -23.3 | Apaf-1 inh conf=8.7;Rh110 quench=16.7
O=C(NCc1ccccc1)C(C1CC1)n1c(=O)c(-c2ccco2)nc2ccccc21 (configuration not stated) | nt | nt | 1.6 | nt | nt | -3.0 | nt | nt | nt
O=C(O)CCC(=O)OCCCc1cc2ccccc2c(=O)o1 | -10.2 | -0.5 | 0.9 | -1.3 | 19.4 | -8.7 | nt | nt | nt
C(=C\c1nccc2c1[nH]c1ccccc12)/c1ccccc1 | 10.8 | 0.1 | 6.7 | -6.7 | 18.7 | 43.2 | nt | nt | nt
Cc1ccc(SCc2c(C(=O)N/N=C/c3ccoc3)nnn2-c2nonc2N)cc1 | 5.1 | 0.0 | -0.8 | 0.4 | 5.9 | 17.3 | nt | nt | nt
COc1ccc(/C=C2/Sc3ccc(C(=O)NCCN4CCCCCC4)cc3NC2=O)cc1 | 67.2* | -0.7 | 87.1* | -3.8 | 49.0* | 9.5 | 0.5 | 86.2* | -19.1 | MPTP abs DR=14*;MPTP cs DR=39.5*
COc1ccc(NC(=S)NCc2cccnc2)cc1 | 6.2 | -1.1 | 0.0 | -1.7 | 1.0 | -4.7 | nt | nt | nt

High-throughput results deposited in PubChem by several laboratories.
